Rows were chosen to be rich in hits. Some 3.9% of all compounds tested hit in one or more screens of this group.
CRFBP-R2 block = blocks CRF-induced signaling of the CRF-BP/CRF-R2 complex. hit rate 0.59% among 350,000. AID 588475. HEK293 CRF-R2/CRF-BP, CRF-induced calcium fluorescence. inhibition, % at 11.8 µM;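 active = inhibition of the ligand-induced calcium signal above about 50% at the single tested concentration, limit read from the data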
ANO1 activ = activators or potentiators of mouse TMEM16A chloride channel; HEK293 TMEM16A/YFP-H148Q/I152L, iodide quench fluorescence; hits give low values; B-score at 10 µM; hit rate 0.3% among 340,000; AID 623877;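 active = fluorescence-ratio B-score plate-corrected deviation score at least 3 library SD below zero, with starting fluorescence score within 5 deviations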;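 note: channel opened by trigger with iodide after compound preincubation; score built on the fluorescence ratio of max minus min over baseline; more negative score means more quench and so TMEM16A activation or potentiation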
TAAR1 antag = human TAAR1 antagonism; AID 624466; CHO RD-HGA16 TAAR1, Fluo-8 calcium fluorescence, antagonist; hit rate 1.5% among 360,000; Q96RJ0; inhibition, % at 3 µM;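 active = inhibition above a per-plate cutoff, the mean inhibition of test compounds on that plate plus 3 SD, cut at about 49% in these data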;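 note: 0% = DMSO plus EC80 beta-PEA response and 100% = DMSO alone without agonist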
Target sequence (Q96RJ0 whole entry, looked up): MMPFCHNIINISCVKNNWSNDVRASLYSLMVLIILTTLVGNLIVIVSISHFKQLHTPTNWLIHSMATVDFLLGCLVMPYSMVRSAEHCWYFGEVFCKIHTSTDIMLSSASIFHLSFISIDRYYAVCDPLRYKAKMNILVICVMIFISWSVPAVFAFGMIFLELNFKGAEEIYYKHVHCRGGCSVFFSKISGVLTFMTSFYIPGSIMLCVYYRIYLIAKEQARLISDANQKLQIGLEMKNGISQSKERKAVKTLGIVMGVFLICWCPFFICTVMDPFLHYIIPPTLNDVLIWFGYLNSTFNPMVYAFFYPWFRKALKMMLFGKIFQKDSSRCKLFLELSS
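Test system – hTAAR1-expressing CHO RD-HGA16 cells, Gα16-coupled · Reagent – β-PEA at EC80 concentration, post-compound challenge · Compound dosing – 3 µM, single point · Timing – 140 s kinetic read after compound, 140 s after agonist · Detection – Fluo-8 intracellular calcium dye fluorescence, real-time kinetic reads · Control set – DMSO and EC80 PEA controls · Repeats – n of 1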
CRFBP-R2 agonist = CRF-BP/CRF-R2 complex agonism | AID 588473 | activation, % at 13.2 µM | HEK293 CRF-R2/CRF-BP, calcium dye fluorescence (FLIPR); percent of saturating CRF peptide response | hit rate 0.46% among 350,000;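 active = activation of at least 50%, plus an integration ratio under a set limit after plate pattern correction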;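 note: plate controls were neutral control wells without compound for no effect and CRF at EC100 for full effect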
TAAR1 ag = agonists of human TAAR1 | CHO RD-HGA16 TAAR1, Fluo-8 calcium fluorescence; vehicle wells 0%, saturating PEA agonist 100% | activation, % at 3 µM | hit rate 0.99% among 360,000 | AID 624467;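 active = activation above the mean activation of all test compounds in the run plus 3 SD, cut at about 38% in these data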
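System: CHO-derived RD-HGA16 cells with stable Gα16 and human TAAR1. Times: 17-24 h plating, Fluo-8 75 min 37 °C, 30 min RT. Measured by: calcium-sensitive Fluo-8 signal, excitation 470-495, emission 515-575 nm. Read-out basis: % activation relative to PEA EC100 response. Control set: DMSO and PEA EC100. Repeats: no replicates (n 1).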
TMEM16A inh = blocks the mouse calcium-activated chloride channel TMEM16A; HEK293 TMEM16A/YFP iodide influx fluorescence, ionomycin; normalized B-score (activity score, 25-100; higher = stronger inhibition) at 10 µM; AID 588511; Q8BHY3; hit rate 1.2% among 310,000;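 active = ratio plate-corrected score three or more library SD toward inhibition, starting fluorescence score within five deviations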;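 note: score derived from kinetic fluorescence span divided by baseline fluorescence per well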
TAAR1 ag conf = confirmation of human TAAR1 agonists; shares compounds with TAAR1 ag; CHO RD-HGA16 TAAR1, Fluo-8 calcium fluorescence; scaled: DMSO 0%, maximal phenethylamine 100%; activation, % at 3 µM; hit rate 82% among 2,400;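 active = activation above a cutoff set at the run's mean compound activation plus 3 SD, cut at about 39% in these data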
Ga16 nonsel ag = counter-screen for TAAR1 agonists: nonselective agonists in parental cells; activation, % at 3 µM; hit rate 50% among 2,400; shares compounds with TAAR1 ag; CHO-Ga16 parental, Fluo-8 calcium fluorescence; normalized to maximal ATP response, DMSO zero;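 active = activation above the run cutoff, the mean activation over all tested wells plus 3 SD, cut at about 12% in these data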;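 note: 0% = DMSO wells and 100% = maximal ATP response on the peak over basal ratio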
TAAR1 desensitize = TAAR1 response desensitization, agonist counter-screen | shares compounds with TAAR1 ag | CHO RD-HGA16 hTAAR1, Fluo-8 calcium, beta-PEA response inhibition | inhibition, % at 3 µM | hit rate 46% among 2,400;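 active = inhibition above the run cutoff, the mean inhibition of all test compounds plus 3 SD, cut at about 49% in these data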;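 note: beta-PEA stimulus applied at its EC80; loss of beta-PEA calcium signal after compound pretreatment read as receptor desensitization; 0% = DMSO with beta-PEA at EC80 and 100% = DMSO alone without agonist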
Ga16 antag count = nonselective Ga16 antagonism, counter-screen; hit rate 39% among 2,400; inhibition, % at 3 µM; AID 651952; shares compounds with TAAR1 ag; CHO-Ga16 ATP-induced calcium, Fluo-8 fluorescence;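 active = inhibition above the plate's mean compound inhibition plus 3 SD, computed per plate, cut at about 22% in these data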;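 note: 0% = EC80 ATP with DMSO and 100% = DMSO wells without ATP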
The depositor's hits bear a star; i = inactive; nt = no result shown.

SMILES | CRFBP-R2 block | ANO1 activ | TAAR1 antag | CRFBP-R2 agonist | TAAR1 ag | TMEM16A inh | TAAR1 ag conf | Ga16 nonsel ag | TAAR1 desensitize | Ga16 antag count
NC(N)=N/N=C(\N=Nc1ccccc1)c1ccc(Cl)cc1 | -24 | i | 28 | 6 | 49* | nt | 76* | 38* | 77* | 50*
Cc1nn(CC(=O)N/N=C/c2cccs2)c(C)c1[N+](=O)[O-] | 3 | i | 38 | 0 | 57* | i | 80* | 6 | 72* | 4
Cc1csc(NC(=O)c2ccccc2O)n1 | 3 | i | -3 | 4 | -1 | i | nt | nt | nt | nt
CCOCCCNc1ccc(N2C(=O)C3CCCCC3C2=O)cc1[N+](=O)[O-] (stereo unspecified) | 0 | i | -5 | -2 | 44* | i | 5 | 4 | 5 | 11
FC(F)(F)c1ccccc1NC(=S)N1CCc2ccccc2C1 | 9 | i | 43 | -2 | 80* | i | 96* | 18* | 45 | 11
CCOc1cccc(-c2c(C(=O)N/N=C(\C)c3cccs3)nnn2-c2nonc2N)c1 | -50 | i | 88* | 2 | 132* | i | 134* | 98* | 97* | 70*
O=C(COc1ccc(F)cc1)NCCNC(=O)COc1ccc(F)cc1 | -1 | i | -15 | 0 | 4 | nt | nt | nt | nt | nt
CCC1(c2ccc(F)cc2)NC(=O)N(CC(=O)Nc2ccc(C(N)=O)cc2)C1=O (stereo unspecified) | 1 | i | -16 | -1 | 0 | i | nt | nt | nt | nt
CC(Cc1cccs1)NC(=O)Nc1cccc(Cl)c1 (stereo unspecified) | -5 | i | 7 | 2 | 10 | i | nt | nt | nt | nt
O=C(O)c1ccc(-c2ccc(/C=N/Nc3ccc([N+](=O)[O-])cc3)o2)cc1 | -121 | i | 82* | 155* | 131* | i | 86* | 66* | 88* | 70*
CCn1cc(Cl)c(C(=O)Nc2nccs2)n1 | 25 | i | 2 | 1 | 0 | nt | nt | nt | nt | nt
Nc1c(NCCC2=CCCCC2)c(=O)[nH]c(=O)n1Cc1ccccc1 | -7 | i | -13 | 21 | 55* | i | 68* | 2 | 28 | 7
CCOc1ccc(C(=O)OCC(=O)N(Cc2ccccc2)Cc2ccccc2)cc1OC | 14 | i | 9 | 10 | 3 | nt | nt | nt | nt | nt
Cc1ccc(NS(=O)(=O)c2ccc(C(=O)OCC(=O)Nc3cc(C)on3)cc2)cc1 | -68 | i | 7 | 20 | 72* | nt | 72* | 35* | 50* | 37*
COc1ccc(CCN2CCC(Nc3nc4ccccc4n3Cc3ccc(F)cc3)CC2)cc1 | -43 | i | 30 | 0 | 59* | i | 54* | 20* | 23 | 16
O=C(Nc1ccc2c(c1)CCCN2C(=O)c1cccs1)c1c(F)cccc1F | 20 | i | 27 | 0 | -1 | i | nt | nt | nt | nt
O=C(Cc1cccs1)N[C@@H]1c2ccccc2CC[C@@H]1OCc1ccccc1 | 6 | nt | 82* | -5 | 59* | nt | 0 | 6 | 12 | 18
Cc1cc(/C=C(\C#N)C(N)=O)c(C)n1-c1ccc(N2CCOCC2)c([N+](=O)[O-])c1 | -159 | i | 17 | 0 | 91* | i | 114* | 53* | 73* | 29*
Cc1nc(Nc2ccc(C(=O)O)cc2)sc1-c1ccccc1 | -11 | i | 31 | 0 | 62* | i | 71* | 63* | 61* | 44*
O=C(COc1ccccc1)N1CCN(C(=O)c2ccc([N+](=O)[O-])cc2)CC1 | 11 | i | 2 | 0 | 1 | i | nt | nt | nt | nt
CCN(CC)c1ccc(/C=C2/C(=O)c3ccc(C(=O)O)cc3C2=O)cc1 | -228 | i | 103* | 215* | 265* | i | 214* | 199* | 105* | 98*
CCOC(=O)C1(Cc2ccc(Cl)cc2)CCN(C(C)Cc2ccc(O)c(OC)c2)CC1 (stereo unspecified) | -18 | i | 26 | 3 | 21 | i | nt | nt | nt | nt
CCOC(=O)[C@H]1[C@H]2COc3ccc(C)cc3[C@@H]2N2C(=O)[C@@H](C)NC(=O)[C@@]12C | 4 | i | 4 | -1 | 5 | nt | nt | nt | nt | nt
Cc1cc(Cl)ccc1OCC(=O)NCC(=O)N/N=C/c1ccco1 | 9 | i | -2 | 0 | 0 | i | nt | nt | nt | nt
CN(Cc1ccccc1)C(=O)c1ccc(Nc2nc(C(N)Cc3ccc(C(F)(F)F)cc3)cs2)nc1 (stereo unspecified) | nt | nt | 75* | nt | 64* | nt | 59* | 30* | 63* | 70*
SMILES | CRFBP-R2 block | ANO1 activ | TAAR1 antag | CRFBP-R2 agonist | TAAR1 ag | TMEM16A inh | TAAR1 ag conf | Ga16 nonsel ag | TAAR1 desensitize | Ga16 antag count
Cc1c(Cl)cccc1-c1ccc(/C=N/n2cnnc2)o1 | -13 | i | -19 | -1 | 47* | i | 38* | 19* | 12 | 13
Cc1ccc(NC(=S)N2CCCC(CO)C2)c(C)c1 (stereo unspecified) | 0 | i | -17 | 0 | 2 | i | nt | nt | nt | nt
COc1ccc(-c2nn3c(-c4ccccc4)nnc3s2)cc1 | 6 | i | 9 | 0 | 1 | i | nt | nt | nt | nt
CCCCC(=O)N(C)c1c(CC)nc2c(OCCOc3ccc(F)cc3)cccn12 | nt | nt | -10 | nt | -1 | nt | nt | nt | nt | nt
Cc1cc2nc(C(C)(C)C)c(CC3CCCCC3)n2c(C)c1Br | nt | nt | -7 | nt | 0 | nt | nt | nt | nt | nt
COc1ccc(C(=O)C2CCCN(C(=O)c3cccnc3OC)C2)c(C)c1 (stereo unspecified) | 8 | i | 0 | 1 | 0 | i | nt | nt | nt | nt
O=C(N/N=C/c1ccc(F)cc1)c1ccc(OCc2ccccc2)cc1 | -1 | i | -2 | 3 | 0 | i | nt | nt | nt | nt
CC(CCc1ccccc1)NC(=O)COC(=O)c1ccccc1O (stereo unspecified) | 11 | i | -8 | -2 | 0 | i | nt | nt | nt | nt

From PubChem
